Measurements published in ChEMBL document CHEMBL1149086, “Antimalarial and antitumor evaluation of novel C-10 non-acetal dimers of 10beta-(2-hydroxyethyl)deoxoartemisinin” (J Med Chem, 2004).

Columns and labels:
Plasmodium falciparum [1] = assay: In vitro antimalarial activity against Plasmodium falciparum K1 by [3H]hypoxanthine uptake; assay type: functional, organism-based
Plasmodium falciparum [2] = assay: In vitro antimalarial activity against Plasmodium falciparum HB3 by [3H]hypoxanthine uptake; assay type: functional, organism-based
Jurkat = assay: Inhibitory concentration against Jurkat cells; assay type: functional, cell-based; conditions: Homo sapiens
Summary of the method: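 Jurkat cells were grown in RPMI-1640 with 10% v/v FBS and 1% v/v L-glutamine at 37 °C under humidified 5% CO2, kept below 1 × 10⁶ cells/mL, with viability above 95%. Cells were plated at 1 × 10⁵/well and exposed to 10⁻¹⁰–10⁻⁴ M drug for 72 h, with final DMSO below 0.5% v/v. [³H]-thymidine (0.5 μCi/well) was added at 48 h for the final 24 h, and incorporation was read by β-scintillation counting.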

HL-60 = assay: Inhibitory concentration against HL60 cells; assay type: functional, cell-based; conditions: Homo sapiens
Summary of the method: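 HL60 (2.5 × 10⁴/well) or Jurkat (1 × 10⁵/well) in RPMI-1640 with 10% FBS and 1% L-glutamine, 5% CO2, 37 °C. Exposed to 10⁻¹⁰–10⁻⁴ M for 72 h, final DMSO below 0.5% v/v. [3H]-thymidine (0.5 μCi) added for the final 24 h. Incorporation counted by β-scintillation.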

Row | Compound | IC50 (Plasmodium falciparum [1]) [nM] | IC50 (Plasmodium falciparum [2]) [nM] | IC50 (Jurkat) [nM] | IC50 (HL-60) [nM]
1 | C[C@H]1[C@@H](CCOC(=O)CCC(=O)OCC[C@H]2O[C@@H]3OC4(C)CC[C@H]5[C@H](C)CC[C@@H]([C@H]2C)[C@@]35OO4)O[C@@H]2OC3(C)CC[C@H]4[C@H](C)CC[C@@H]1[C@@]24OO3 (single isomer, unassigned) | 1.8 | 1.4 |  | 
2 | C[C@H]1[C@@H](CCOC(=O)c2cccc(C(=O)OCC[C@H]3O[C@@H]4O[C@]5(C)CC[C@H]6[C@H](C)CC[C@@H]([C@H]3C)[C@@]46OO5)c2)O[C@@H]2O[C@]3(C)CC[C@H]4[C@H](C)CC[C@@H]1[C@@]24OO3 | 42.2 |  |  | 
3 | C[C@H]1[C@@H](CCOCc2ccccc2COCC[C@H]2O[C@@H]3O[C@]4(C)CC[C@H]5[C@H](C)CC[C@@H]([C@H]2C)[C@@]35OO4)O[C@@H]2O[C@]3(C)CC[C@H]4[C@H](C)CC[C@@H]1[C@@]24OO3 | 2.9 | 1.3 |  | 
4 | C[C@H]1[C@@H](CCOP(=O)(Oc2ccccc2)Oc2ccccc2)O[C@@H]2O[C@]3(C)CC[C@H]4[C@H](C)CC[C@@H]1[C@@]24OO3 | 3.1 |  |  | 
5 | C[C@H]1[C@@H](CCOC(=O)CCCC(=O)OCC[C@H]2O[C@@H]3OC4(C)CC[C@H]5[C@H](C)CC[C@@H]([C@H]2C)[C@@]35OO4)O[C@@H]2OC3(C)CC[C@H]4[C@H](C)CC[C@@H]1[C@@]24OO3 (single isomer, unassigned) | 2.4 | 1.1 |  | 
6 | COP(=O)(OC)OCC[C@H]1O[C@@H]2O[C@]3(C)CC[C@H]4[C@H](C)CC[C@@H]([C@H]1C)[C@@]24OO3 | 2.2 |  |  | 
7 | CC(=O)C1C(=O)C=C(C)OC1=O (stereo unspecified) [DEHYDROACETIC ACID] |  |  | 101000 | 1210
